Most compounds without a hit are left out; they make up all but 3.5% or so of the library.
MrgX1 antag – human MrgX1 receptor antagonism, primary screen | Q96LB2 | MRGX1-HEK293 calcium flux, Fluo-4, BAM8-22 antagonism; stronger effect = lower value | B-score at 10 µM | actives 1.3% (n = 310,000);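 active = calcium-response B-score plate-corrected more than 3 library SD below zero, starting fluorescence within 5 deviations, no agonist response on first addition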;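 note: peak minus trough fluorescence over baseline after final BAM8-22 challenge near maximal dose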
Target sequence (Q96LB2 whole entry, looked up): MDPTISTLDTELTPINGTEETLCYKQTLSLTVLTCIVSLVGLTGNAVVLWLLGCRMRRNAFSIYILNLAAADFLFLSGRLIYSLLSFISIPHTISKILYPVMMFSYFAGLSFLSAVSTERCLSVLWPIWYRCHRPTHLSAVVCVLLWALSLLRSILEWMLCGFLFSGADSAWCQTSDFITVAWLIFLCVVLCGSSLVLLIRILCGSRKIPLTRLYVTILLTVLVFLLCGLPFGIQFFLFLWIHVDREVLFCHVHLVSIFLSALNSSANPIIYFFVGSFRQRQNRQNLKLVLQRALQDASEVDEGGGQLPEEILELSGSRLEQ
MrgX1 ag – agonists of human MrgX1 receptor | MrgX1-HEK293 cells, Fluo-4 calcium fluorescence, agonist mode; stronger effect = higher value | actives 0.44% (n = 310,000) | B-score at 10 µM | Q96LB2 | AID 588627;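 active = calcium response B-score plate-corrected fluorescence ratio at least 3 library SD, with starting fluorescence B-score inside 5 SD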
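Test system: HEK293 cells stably expressing human MrgX1 receptor; Input: fifteen thousand cells per well; Dosing: compound delivered in addition one of three; Schedule: overnight seeding, then 1 h dark dye loading; Technique: Fluo-4 NW calcium fluorescence; Measure: B-scored fluorescence response ratio; Controls: positive and negative controls per plate.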
RGS4 pot – potentiators or activators of RGS4. HEK293 M3R/inducible RGS4, carbachol calcium flux Fluo4; stronger effect = lower value. B-score at 10 µM. actives 0.92% (n = 310,000);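 active = B-score of the integrated calcium signal more than 4 SD below the library mean, with starting fluorescence not abnormally high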;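 note: negative B-score means reduced calcium response which marks RGS4 activation or potentiation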
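System – HEK293 FlpIn-TREx cells, stable M3R, doxycycline-inducible RGS4 · Reagent – ECmax carbachol challenge · Times – compound preincubation 20 min at room temperature before agonist · Technique – Fluo4 fluorescence kinetic imaging of calcium · Measure – B score of integrated Fluo4 ratio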
RGS4 block – human RGS4 inhibition; P49798; AID 463165; HEK293 M3R/RGS4 inducible, Fluo-4 calcium flux; stronger effect = higher value; triggered by carbachol at its EC20; actives 0.45% (n = 310,000); B-score at 10 µM;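 active = B-score, a plate-corrected calcium signal, over three deviations above library mean, with baseline fluorescence within five deviations of library mean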;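 note: RGS4 expression induced by doxycycline in cells with stable M3 receptor; B-score is computed from the integrated fluorescence ratio over baseline after carbachol; higher B-score means a larger calcium signal and so more RGS4 inhibition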
Target sequence (P49798 whole entry, looked up): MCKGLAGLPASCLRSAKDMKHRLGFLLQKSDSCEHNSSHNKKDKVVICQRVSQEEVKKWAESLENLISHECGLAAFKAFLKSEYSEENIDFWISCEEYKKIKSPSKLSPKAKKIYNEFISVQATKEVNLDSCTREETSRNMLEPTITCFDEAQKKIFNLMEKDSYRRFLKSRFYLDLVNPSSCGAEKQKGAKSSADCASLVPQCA
MrgX1 allo act – allosterically activates human MrgX1 receptor signaling. Q96LB2. MrgX1-HEK293, Fluo-4 calcium flux, FDSS; stronger effect = higher value. B-score at 10 µM. actives 0.63% (n = 310,000);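 active = plate-corrected calcium response at least 3 library SD above typical, normal starting fluorescence, not activating the receptor alone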;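 note: compound read alongside a low EC10 to EC30 dose of BAM8-22 agonist; peak minus trough fluorescence over baseline measured at the second addition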
* = called active by the depositor.

`COc1ccc(-c2nc(CS(=O)CC(=O)NCc3ccc(F)cc3)c(C)o2)cc1` (stereo unspecified) gave MrgX1 antag inactive, MrgX1 ag inactive, RGS4 pot inactive, RGS4 block inactive and MrgX1 allo act inactive.
For Cc1nc2sc(C(c3ccco3)N3CCN(C(c4ccccc4)c4ccccc4)CC3)c(O)n2n1 (stereo unspecified) the results were MrgX1 antag inactive, MrgX1 ag inactive, RGS4 pot inactive, RGS4 block inactive and MrgX1 allo act inactive.
Screening Cc1ccc(/C=C2\SC(N3CCN(C(c4ccccc4)c4ccccc4)CC3)=NC2=O)o1 returned MrgX1 antag inactive, MrgX1 ag inactive, RGS4 pot -9.4*, RGS4 block inactive and MrgX1 allo act inactive.
Cc1nn(CCC(=O)O)c2nc(-c3cccnc3)cc(C(F)(F)F)c12 was read as MrgX1 antag inactive, MrgX1 ag inactive, RGS4 pot inactive, RGS4 block inactive and MrgX1 allo act inactive.
COCC1CCCN(C(=O)c2ccc(OC3CCN(Cc4ccccn4)CC3)cc2)C1 (stereo unspecified) was read as MrgX1 antag inactive, MrgX1 ag inactive, RGS4 pot inactive, RGS4 block inactive and MrgX1 allo act inactive.
For CCC(=O)N(CCO)Cc1cc2ccc(C)c(C)c2[nH]c1=O the results were MrgX1 antag inactive, MrgX1 ag inactive, RGS4 pot inactive, RGS4 block inactive and MrgX1 allo act inactive.
CC(C)(C)CC(=O)NC(=S)Nc1ccccc1[N+](=O)[O-] was read as MrgX1 antag -5.7*, MrgX1 ag inactive, RGS4 pot inactive, RGS4 block inactive and MrgX1 allo act inactive.
For COc1ccc(N(CC(=O)NCCSCc2ccccc2C)S(=O)(=O)c2ccccc2)cc1 the results were MrgX1 antag inactive, MrgX1 ag inactive, RGS4 pot -7.8*, RGS4 block inactive and MrgX1 allo act inactive.
CN(C(=O)COC(=O)c1cccc(S(=O)(=O)N2CCOCC2)c1)C1CCS(=O)(=O)C1 (stereo unspecified) was read as MrgX1 antag -5.4*, MrgX1 ag inactive, RGS4 pot inactive, RGS4 block inactive and MrgX1 allo act inactive.
For CCNC(=S)Nc1cccc(S(=O)(=O)NC2=NCCC2)c1 the results were MrgX1 antag inactive, MrgX1 ag inactive, RGS4 pot inactive, RGS4 block inactive and MrgX1 allo act inactive.
`CCCOc1ccc(S(=O)(=O)n2cc(F)c(=O)[nH]c2=O)cc1` gave MrgX1 antag inactive, MrgX1 ag inactive, RGS4 pot inactive, RGS4 block inactive and MrgX1 allo act 7.9*.
CS(=O)(=O)N1N=C(c2ccccc2)CC1c1ccc2nccnc2c1 (stereo unspecified) was read as MrgX1 antag inactive, MrgX1 ag inactive, RGS4 pot inactive, RGS4 block inactive and MrgX1 allo act inactive.
Screening CN(C)CCCN1C(=O)C(O)=C(C(=O)c2cccs2)C1c1cccc([N+](=O)[O-])c1 (stereo unspecified) returned MrgX1 antag inactive, MrgX1 ag inactive, RGS4 pot inactive, RGS4 block inactive and MrgX1 allo act 6.6*.
NS(=O)(=O)c1ccc(CCNC(=O)NC23CC4CC(CC(C4)C2)C3)cc1 was read as MrgX1 antag inactive, MrgX1 ag inactive, RGS4 pot inactive, RGS4 block inactive and MrgX1 allo act inactive.
For NNC(=O)c1[nH]c(-c2ccccc2)cc1-c1ccccc1 the results were MrgX1 antag inactive, MrgX1 ag inactive, RGS4 pot inactive, RGS4 block inactive and MrgX1 allo act inactive.
Screening CCC(=O)Nc1ccc(C(=O)Cn2ncc(Cl)c(Cl)c2=O)cc1 returned MrgX1 antag inactive, MrgX1 ag inactive, RGS4 pot inactive, RGS4 block inactive and MrgX1 allo act inactive.
Screening Cc1ccc(-n2c(SCC(=O)N3CCCC3)nc3c(c2=O)SCC3)cc1 returned MrgX1 antag -4.9*, MrgX1 ag inactive, RGS4 pot inactive, RGS4 block inactive and MrgX1 allo act inactive.
COc1cc(/C=C2/C(=N)N3N=C(CC(=O)N4CCOCC4)SC3=NC2=O)ccc1OCc1ccccc1F was read as MrgX1 antag inactive, MrgX1 ag inactive, RGS4 pot inactive, RGS4 block inactive and MrgX1 allo act 17*.
Screening CCOC(=O)N1CCN(C(=S)NC(=O)/C=C/c2ccc(C)cc2)CC1 returned MrgX1 antag inactive, MrgX1 ag inactive, RGS4 pot inactive, RGS4 block inactive and MrgX1 allo act inactive.
N#C/C(=C\N1CCN(Cc2ccc3c(c2)OCO3)CC1)c1nc2ccccc2s1 was read as MrgX1 antag inactive, MrgX1 ag inactive, RGS4 pot inactive, RGS4 block inactive and MrgX1 allo act inactive.
Cc1ccc2oc(-c3cccc(NC(=S)NC(=O)/C=C/c4ccco4)c3)nc2c1 was read as MrgX1 antag inactive, MrgX1 ag inactive, RGS4 pot -7.1*, RGS4 block inactive and MrgX1 allo act inactive.
Screening Cc1cccc(NC(=O)CSc2nnc(-c3ccncc3)n2CC2CCCO2)c1 (stereo unspecified) returned MrgX1 antag inactive, MrgX1 ag inactive, RGS4 pot inactive, RGS4 block inactive and MrgX1 allo act inactive.
For CC(C)Cc1ccc(C(C)C(N)=NCCc2ccccc2)cc1 (stereo unspecified) the results were MrgX1 antag inactive, MrgX1 ag inactive, RGS4 pot -7.1*, RGS4 block inactive and MrgX1 allo act inactive.
Screening COC(=O)C1=C(C)N=C2SCCC(=O)N2C1/C=C/c1ccccc1 (stereo unspecified) returned MrgX1 antag inactive, MrgX1 ag inactive, RGS4 pot -7.4*, RGS4 block inactive and MrgX1 allo act inactive.
`O=C(O)c1cc(-c2ccc(/C=c3\sc4nc5ccc(Br)cc5n4c3=O)o2)ccc1Cl` gave MrgX1 antag inactive, MrgX1 ag 42*, RGS4 pot inactive, RGS4 block inactive and MrgX1 allo act inactive.
Screening COc1ccc(CCNC(=O)C(=O)NCC2CCCN2S(=O)(=O)c2ccc(OC)cc2)cc1 (stereo unspecified) returned MrgX1 antag inactive, MrgX1 ag inactive, RGS4 pot -7.1*, RGS4 block inactive and MrgX1 allo act inactive.
Screening COc1cccc(/C=N/NC(=O)N/N=C/c2cccc(OC)c2O)c1O returned MrgX1 antag inactive, MrgX1 ag inactive, RGS4 pot -7.9*, RGS4 block inactive and MrgX1 allo act inactive.
Screening CCN1C(=O)N/C(=C/c2ccc(C)o2)C1=O returned MrgX1 antag inactive, MrgX1 ag inactive, RGS4 pot inactive, RGS4 block inactive and MrgX1 allo act inactive.
